{"source": "paper PMC8669716", "about": "(ACS Pharmacology & Translational Science, 2021)", "key": {"[1]": {"assay": "Stability in aqueous buffer", "type": "physicochemical", "settings": "aqueous buffer at 37 °C, LCMS, day 6", "summary_of_the_method": "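A 20 mM DMSO solution of test compound was diluted with PBS and held at 37 °C. Samples were analysed by LCMS at T = 0, 4 and 6 days, using one of three compound-specific HPLC method conditions.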"}, "[2]": {"system": "AML cell line TF-1a", "assay": "AML cell viability", "type": "cell-based", "settings": "for EC50: TF-1a, read-out: EC50 viability, AML cell lines"}, "[3]": {"system": "SCLC cell line NCI-H510A", "assay": "SCLC cell viability", "type": "cell-based", "settings": "Homo sapiens, 240 h, read-out: EC50 viability NCI-H510A"}, "[4]": {"target": "LSD1 in MV(4;11) cells (Homo sapiens, UniProt O60341)", "assay": "LSD1 target engagement", "type": "cell-based", "settings": "24 h, 2000, 200, 20 and 2 nM"}, "[5]": {"target": "recombinant LSD1 / GFI1B SNAG domain peptide interaction (Homo sapiens, UniProt O60341)", "assay": "GFI1B-peptide/LSD1 interaction assay", "type": "binding", "settings": "2 μM, 200 nM, 20 nM and 2 nM"}, "[6]": {"target": "INSM1/LSD1 interaction in NCI-H510A cells (Homo sapiens, UniProt O60341)", "assay": "INSM1/LSD1 interaction ELISA on NCI-H510A lysates", "type": "cell-based", "settings": "24 h, 2000, 200, 20 and 2 nM"}, "[7]": {"system": "GRP gene expression in NCI-H510A cells", "assay": "GRP gene expression by qRT-PCR", "type": "cell-based", "settings": "6 days, 2000, 200, 20 and 2 nM", "summary_of_the_method": "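NCI-H510A SCLC cells (mycoplasma-free) seeded at 0.5 million per 5 mL complete RPMI-1640 (10% FBS, 2 mM l-glutamine). They were treated with test compound at 2000, 200, 20 and 2 nM for 6 days at 37 °C, 5% CO2. Pellets of 0.5 million cells were PBS-washed and stored at −80 °C, then total RNA was extracted for qRT-PCR of GRP; N = 1, n = 3.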"}, "[8]": {"settings": "cited from earlier work"}, "[9]": {"target": "T1, human recombinant LSD1 enzyme (Homo sapiens, UniProt O60341)", "assay": "LSD1 HTRF assay", "type": "biochemical"}, "[10]": {"system": "RR-AML patients", "settings": "cited from earlier work"}, "[11]": {"system": "SCLC patients", "settings": "cited from earlier work"}, "[12]": {"target": "T1, human recombinant LSD1 enzyme", "assay": "LSD1 peroxidase", "type": "biochemical"}, "[13]": {"target": "T2, human recombinant LSD2 enzyme (Homo sapiens, UniProt Q8NB78)", "T2 sequence (Q8NB78 1-822)": "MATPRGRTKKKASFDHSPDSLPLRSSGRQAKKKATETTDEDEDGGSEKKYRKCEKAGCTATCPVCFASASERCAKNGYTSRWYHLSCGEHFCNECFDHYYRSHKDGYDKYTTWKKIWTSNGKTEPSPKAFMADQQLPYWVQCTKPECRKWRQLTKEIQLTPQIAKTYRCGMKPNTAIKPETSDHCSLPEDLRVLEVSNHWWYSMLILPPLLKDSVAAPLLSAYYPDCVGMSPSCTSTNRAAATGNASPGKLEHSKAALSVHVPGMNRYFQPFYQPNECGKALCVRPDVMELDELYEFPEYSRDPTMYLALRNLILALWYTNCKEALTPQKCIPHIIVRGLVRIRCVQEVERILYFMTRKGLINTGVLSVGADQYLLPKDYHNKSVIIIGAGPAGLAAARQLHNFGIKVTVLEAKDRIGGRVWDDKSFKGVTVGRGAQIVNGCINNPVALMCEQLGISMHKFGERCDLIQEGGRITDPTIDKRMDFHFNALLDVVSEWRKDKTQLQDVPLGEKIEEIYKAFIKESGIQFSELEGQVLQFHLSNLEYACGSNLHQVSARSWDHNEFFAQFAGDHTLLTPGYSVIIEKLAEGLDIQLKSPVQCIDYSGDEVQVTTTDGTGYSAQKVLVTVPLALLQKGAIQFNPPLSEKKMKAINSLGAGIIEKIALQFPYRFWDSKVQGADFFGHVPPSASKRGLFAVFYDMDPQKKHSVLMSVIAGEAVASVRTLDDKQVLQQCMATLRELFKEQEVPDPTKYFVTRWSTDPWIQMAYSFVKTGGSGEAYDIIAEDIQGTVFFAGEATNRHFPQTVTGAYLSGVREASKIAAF", "assay": "LSD2 HTRF assay", "type": "biochemical", "settings": "read-out: LSD2 inhibition"}, "[14]": {"system": "CD11b induction in THP-1 cells", "assay": "AML differentiation: CD11b by flow cytometry", "type": "cell-based", "settings": "THP-1, 0.02 to 2000 nM, 96 h"}, "[15]": {"target": "LSD1 in NCI-H510A cells (Homo sapiens, UniProt O60341)", "assay": "LSD1 target engagement", "type": "cell-based", "settings": "24 h, 2000, 200, 20 and 2 nM"}, "[16]": {"target": "T1, human recombinant LSD1 enzyme", "settings": "incubation at 10-fold IC50, 100-fold dilution"}}, "data": [{"smiles": "NNCCc1ccccc1", "note": "[phenelzine]", "values": [{"measurement": "T = 6 days purity (parent compound remaining)", "setting": "[1]", "result": 4, "unit": "%"}, {"measurement": "EC50", "setting": "[2]", "result": "> 2", "unit": "µM"}, {"measurement": "EC50", "setting": "[3]", "result": "> 2", "unit": "µM"}]}, {"smiles": "c1ccc([C@@H]2C[C@H]2NC2CCNCC2)cc1", "note": "[OG-668]", "values": [{"measurement": "EC50", "setting": "[3]", "result": 0.00117, "unit": "µM"}, {"measurement": "LSD1 TE", "setting": "[4]", "result": "high LSD1 TE at all concentrations tested"}, {"measurement": "disruption of LSD1/GFI1B interaction", "setting": "[5]", "result": "shows reduction of the LSD1/GFI1B interaction in the 2 μM to 2 nM range"}, {"measurement": "disruption of LSD1/INSM1 PPI", "setting": "[6]", "result": "reduction of the LSD1/INSM1 interaction at all four concentrations"}, {"measurement": "effect on GRP expression", "setting": "[7]", "result": "reduce GRP expression at all concentrations"}]}, {"smiles": "COc1ccc(-c2c(-c3ccc(C#N)c(F)c3)nc(N3CCC(N)CC3)n(C)c2=O)cc1F", "note": "[pulrodemstat]", "values": [{"measurement": "EC50", "setting": "[3]", "result": 0.00177, "unit": "µM"}, {"measurement": "half-life", "setting": "[8]; humans", "result": "≈ 70 h"}, {"measurement": "adverse events reported", "setting": "[8]; monotherapy", "result": "Thrombocytopenia and neutropenia events"}]}, {"smiles": "CN1CCN(C(=O)[C@H](CCCN[C@@H]2C[C@H]2c2ccc(F)cc2)NC(=O)c2ccc(-n3ccnn3)cc2)CC1", "note": "[bomedemstat]", "values": [{"measurement": "fold less active than iadademstat in the LSD1 HTRF assay", "setting": "[9]", "result": 174, "unit": "fold"}, {"measurement": "fold less active than iadademstat in the (TF-1a) AML viability assays", "setting": "[2]", "result": 345, "unit": "fold"}]}, {"smiles": "N[C@H]1CC[C@H](N[C@@H]2C[C@H]2c2ccccc2)CC1", "note": "[iadademstat]", "values": [{"measurement": "EC50", "setting": "[3]", "result": 0.00016, "unit": "µM"}, {"measurement": "effect on GRP expression", "setting": "[7]", "result": "most potently inhibits the expression of the neuroendocrine biomarker (including at 2 nM)"}, {"measurement": "safety and tolerability", "setting": "[10]", "result": "safe and well-tolerated"}]}, {"smiles": "O=C(O)c1ccc(CN2CCC(CN[C@@H]3C[C@H]3c3ccccc3)CC2)cc1", "note": "[GSK-2879552]", "values": [{"measurement": "fold less active than iadademstat in the LSD1 HTRF assay", "setting": "[9]", "result": 491, "unit": "fold"}, {"measurement": "fold less active than iadademstat in the (TF-1a) AML viability assays", "setting": "[2]", "result": 849, "unit": "fold"}, {"measurement": "G3/4 encephalopathy", "setting": "[11]", "result": 10, "unit": "%"}]}, {"smiles": "C/C(=N\\NC(=O)c1cccc(S(=O)(=O)N2CCN(C)CC2)c1)c1cc(Cl)ccc1O", "note": "[seclidemstat]", "values": [{"measurement": "IC50", "setting": "[9]; LSD1 IC50, HTRF assay", "result": 1.3, "unit": "µM"}, {"measurement": "IC50", "setting": "[12]", "result": 2.4, "unit": "µM"}, {"measurement": "inhibition at 10 µM", "setting": "[13]", "result": "< 50", "unit": "%"}, {"measurement": "T = 6 days purity (parent compound remaining)", "setting": "[1]", "result": 72, "unit": "%"}, {"measurement": "EC50", "setting": "[3]", "result": 0.184, "unit": "µM"}, {"measurement": "induction of CD11b marker", "setting": "[14]", "result": "does not induce the CD11b marker"}, {"measurement": "LSD1 TE", "setting": "[15]", "result": "did not show any significant LSD1 TE at the concentrations tested"}, {"measurement": "disruption of LSD1/GFI1B interaction", "setting": "[5]", "result": "does not disrupt the LSD1/GFI1B interaction"}, {"measurement": "disruption of LSD1/INSM1 PPI", "setting": "[6]", "result": "totally inactive"}, {"measurement": "effect on GRP expression", "setting": "[7]", "result": "does not impact GRP expression"}, {"measurement": "recovery of LSD1 activity upon jump dilution", "setting": "[16]", "result": 62, "unit": "%"}]}, {"smiles": "C#CCN(C)Cc1ccccc1", "note": "[pargyline]", "values": [{"measurement": "EC50", "setting": "[2]", "result": "> 2", "unit": "µM"}, {"measurement": "EC50", "setting": "[3]", "result": "> 2", "unit": "µM"}]}]}
